Measured values published in ChEMBL document CHEMBL3745596, “Chlorophenoxy aminoalkyl derivatives as histamine H(3)R ligands and antiseizure agents” (Bioorg Med Chem, 2016).
Activity calls are given as the source filed them.

How the values were obtained:
Mus musculus [1] = test: Anticonvulsant activity in CF1 albino mouse assessed as protection against subcutaneous pentetrazole-induced seizure at 100 mg/kg, ip after 4 hrs; type: functional, organism-based
Summary of the method: (§1)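 Male CF-1 mice, ip in 0.5% methylcellulose; pentetrazole at CD97 (85 mg/kg) injected subcutaneously in a loose fold of neck skin. Observed 30 min; absence of even a threshold seizure (single clonic spasm lasting at least 5 s) counted as protection. Scored protected/tested, or ED50.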

Cytochrome P450 3A4 = Cytochrome P450 3A4 (Homo sapiens, UniProt P08684); test: Inhibition of CYP3A4 (unknown origin) up to 10 uM; type: ADME
[2] = Antiproliferative activity against human IMR32 cells assessed as cell viability after 48 hrs by formazan EZ4U dye based assay; conditions: IMR-32, 48 h
Summary of the method: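 HEK-293 (1.5 × 10⁴/well) or IMR-32 (2 × 10⁴/well) cells in DMEM with 10% FBS, 37 °C, 5% CO₂, grown 24 h to about 60% confluence; compounds 0.01–250 µM final, DMSO at most 1%, 48 h.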

Mus musculus [3] = test: Neurotoxicity in CF1 albino mouse at 30 mg/kg, ip after 4 hrs by rotarod test; type: toxicity, organism-based; conditions: in vivo
Summary of the method: (§2)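 Rotarod neurotoxicity in male albino CF-1 mice dosed ip with compound suspended in 0.5% methylcellulose. Animal placed on a 1 inch diameter knurled plastic rod rotating at 6 rpm. Neurotoxicity scored when the animal falls off three times within 1 min. Readout is number of animals toxic/number tested at the stated time after dosing. TD50 with 95% confidence interval from the quantitative study.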

Rattus norvegicus [4] = test: Anticonvulsant activity in Sprague-Dawley rat assessed as protection against maximal electroshock-induced seizure at 30 mg/kg, po; type: functional
Mus musculus [5] = test: Anticonvulsant activity in CF1 albino mouse assessed as protection against maximal electroshock-induced seizure at 30 mg/kg, ip after 0.5 hrs; type: functional, organism-based
Summary of the method: (§3)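 Male CF-1 mice dosed ip as suspension in 0.5% methylcellulose. Corneal electrodes deliver 60 Hz alternating current, 50 mA for […], after a drop of 0.5% tetracaine HCl in 0.9% NaCl per eye. Protection means abolition of hindlimb tonic extension; scored as protected/tested, or ED50 with 95% confidence interval.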

Histamine H3 receptor [6] = biological target: T1, Histamine H3 receptor (Homo sapiens, UniProt Q9Y5N1); test: Displacement of [3H]-Nalpha-methylhistamine from human recombinant histamine H3 receptor expressed in HEK293 cells after 90 mins; type: cell-based
Mus musculus [7] = test: Neurotoxicity in CF1 albino mouse at 10 mg/kg, ip after 0.5 hrs by rotarod test; type: toxicity, organism-based; conditions: in vivo
Summary of the method: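 Rotarod neurotoxicity in male CF-1 mice dosed ip as 0.5% methylcellulose suspension: mouse placed on 1 inch knurled rod rotating at 6 rpm; toxicity when the animal falls off three times within 1 min, with other signs noted. Scored as toxic/tested at 0.5 h and 4 h.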

Liver microsome = test: Drug metabolism in human liver microsomes after 2 hrs by UPLC-MS/MS analysis; type: ADME
Summary of the method: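 Pooled adult male and female human liver microsomes 1 mg/mL in 0.1 M Tris–HCl pH 7.4 with NADPH regeneration system; started after 5 min preincubation at 37 °C, incubated 2 h at 37 °C, stopped with cold methanol, centrifuged, supernatant analysed by UPLC with ESI tandem quadrupole MS.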

Histamine H3 receptor [8] = biological target: T1, Histamine H3 receptor; test: Antagonist activity at human recombinant histamine H3 receptor expressed in HEK293 cells assessed as inhibition of forskolin/(R)(-)-alpha-methylhistamine-induced cAMP accumulation after 1 hr by TR-FRET immunoassay; type: functional, cell-based
Summary of the method: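 HEK293 cells stably expressing hH3R, stimulated 30 min at room temperature with (R)(-)-α-methylhistamine (15 nM), forskolin and antagonist (0.1 nM–10 µM range) added together. cAMP read by TR-FRET (Eu-cAMP tracer, ULight anti-cAMP antibody, 1 h), converted via cAMP standard curve to % maximal response. Sigmoidal dose–response fit; mean of three experiments, each in triplicate.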

Mus musculus [9] = test: Neurotoxicity in CF1 albino mouse at 30 mg/kg, ip after 0.5 hrs by rotarod test; type: toxicity, organism-based; conditions: in vivo; summary of the method: as §2
Mus musculus [10] = test: Anticonvulsant activity in CF1 albino mouse assessed as protection against maximal electroshock-induced seizure at 30 mg/kg, ip after 4 hrs; type: functional, organism-based; summary of the method: as §3
Mus musculus [11] = test: Neurotoxicity in CF1 albino mouse assessed as unable to grasp rotarod and death at 100 mg/kg, ip after 0.5 hrs by rotarod test; type: toxicity, organism-based; conditions: in vivo
Summary of the method: (§4)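 Male albino CF-1 mice dosed ip with compound suspended in 0.5% methylcellulose, then placed on a 1-inch knurled plastic rod turning at 6 rpm. A fall three times within 1 min counted as neurotoxicity. Observations were made at 0.5 h and 4 h after dosing. Result given as animals showing toxicity per animals tested, with the kind of toxicity recorded.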

Mus musculus [12] = test: Neurotoxicity in CF1 albino mouse at 3 mg/kg, ip after 0.5 hrs by rotarod test; type: toxicity, organism-based; conditions: in vivo; summary of the method: as §2
Mus musculus [13] = test: Anticonvulsant activity in CF1 albino mouse assessed as protection against maximal electroshock-induced seizure at 10 mg/kg, ip after 0.5 hrs; type: functional, organism-based; summary of the method: as §3
Mus musculus [14] = test: Anticonvulsant activity in CF1 albino mouse assessed as protection against maximal electroshock-induced seizure at 3 mg/kg, ip after 0.5 hrs; type: functional, organism-based; summary of the method: as §3
Mus musculus [15] = test: Anticonvulsant activity in CF1 albino mouse assessed as protection against subcutaneous pentetrazole-induced seizure at 30 mg/kg, ip after 0.5 hrs; type: functional, organism-based; summary of the method: as §1
Mus musculus [16] = test: Anticonvulsant activity in CF1 albino mouse assessed as protection against subcutaneous pentetrazole-induced seizure at 100 mg/kg, ip after 0.5 hrs; type: functional, organism-based; summary of the method: as §1
Mus musculus [17] = test: Anticonvulsant activity in CF1 albino mouse assessed as protection against subcutaneous pentetrazole-induced seizure at 30 mg/kg, ip after 4 hrs; type: functional, organism-based; summary of the method: as §1
Mus musculus [18] = test: Neurotoxicity in CF1 albino mouse at 300 mg/kg, ip after 4 hrs by rotarod test; type: toxicity, organism-based; conditions: in vivo; summary of the method: as §2
Mus musculus [19] = test: Neurotoxicity in CF1 albino mouse at 100 mg/kg, ip after 4 hrs by rotarod test; type: toxicity, organism-based; conditions: in vivo; summary of the method: as §2
Mus musculus [20] = test: Neurotoxicity in CF1 albino mouse assessed as death at 300 mg/kg, ip after 0.5 hrs by rotarod test; type: toxicity, organism-based; conditions: in vivo; summary of the method: as §4
Mus musculus [21] = test: Neurotoxicity in CF1 albino mouse assessed as death at 300 mg/kg, ip after 4 hrs by rotarod test; type: toxicity, organism-based; conditions: in vivo; summary of the method: as §4
Mus musculus [22] = test: Anticonvulsant activity in CF1 albino mouse assessed as protection against maximal electroshock-induced seizure at 100 mg/kg, ip after 0.5 hrs; type: functional, organism-based; summary of the method: as §3
Mus musculus [23] = test: Anticonvulsant activity in CF1 albino mouse assessed as protection against maximal electroshock-induced seizure at 100 mg/kg, ip after 4 hrs; type: functional, organism-based; summary of the method: as §3
Rattus norvegicus [24] = test: Anticonvulsant activity in Sprague-Dawley rat assessed as protection against pilocarpine-induced convulsive status epilepticus at 65 mg/kg, ip; type: functional, organism-based
Summary of the method: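 Male Sprague Dawley rats (150–180 g) dosed ip, pilocarpine 50 mg/kg ip given; compound dosed immediately at first behavioral Stage 3 seizure or 30 min later. Number protected from Racine Stage 3 or greater seizures recorded.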

Mus musculus [25] = test: Neurotoxicity in CF1 albino mouse assessed as unable to grasp rotarod, death and loss of righting reflux at 100 mg/kg, ip after 0.5 hrs by rotarod test; type: toxicity, organism-based; conditions: in vivo; summary of the method: as §4

T1 sequence (Q9Y5N1 whole entry): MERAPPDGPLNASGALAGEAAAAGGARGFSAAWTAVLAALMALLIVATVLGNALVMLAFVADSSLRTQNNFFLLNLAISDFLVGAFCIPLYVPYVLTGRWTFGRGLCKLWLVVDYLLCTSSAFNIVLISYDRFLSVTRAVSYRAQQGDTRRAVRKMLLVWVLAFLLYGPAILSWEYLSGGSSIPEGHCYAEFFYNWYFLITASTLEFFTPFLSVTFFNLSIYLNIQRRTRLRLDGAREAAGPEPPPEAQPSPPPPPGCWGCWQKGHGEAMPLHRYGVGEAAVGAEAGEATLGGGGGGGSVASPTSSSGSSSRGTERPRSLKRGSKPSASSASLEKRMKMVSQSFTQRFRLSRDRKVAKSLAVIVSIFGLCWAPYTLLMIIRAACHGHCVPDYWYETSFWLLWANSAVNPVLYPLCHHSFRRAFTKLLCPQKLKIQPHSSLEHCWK
Sequence of Cytochrome P450 3A4 (P08684 whole entry): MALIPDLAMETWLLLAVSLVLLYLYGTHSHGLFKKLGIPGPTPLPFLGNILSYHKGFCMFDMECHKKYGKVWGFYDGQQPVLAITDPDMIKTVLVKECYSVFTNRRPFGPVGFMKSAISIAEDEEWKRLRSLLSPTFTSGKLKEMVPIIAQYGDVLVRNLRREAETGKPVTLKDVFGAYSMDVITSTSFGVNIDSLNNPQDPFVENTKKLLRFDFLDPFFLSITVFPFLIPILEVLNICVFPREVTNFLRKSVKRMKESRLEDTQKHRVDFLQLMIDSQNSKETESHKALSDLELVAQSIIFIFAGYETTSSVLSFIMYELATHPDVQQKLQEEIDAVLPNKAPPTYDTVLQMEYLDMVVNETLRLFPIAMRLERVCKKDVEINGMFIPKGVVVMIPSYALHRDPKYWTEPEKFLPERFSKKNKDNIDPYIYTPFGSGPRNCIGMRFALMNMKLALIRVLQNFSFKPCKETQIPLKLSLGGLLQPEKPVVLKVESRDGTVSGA

Compound	Activity (Mus musculus [1])	Activity (Mus musculus [3])	Activity (Mus musculus [5])	Ki (Histamine H3 receptor [6]) [nM]	Activity (Mus musculus [7])	Activity (Mus musculus [9])	Activity (Mus musculus [10])	Activity (Mus musculus [12])	Activity (Mus musculus [13])	Activity (Mus musculus [14])	Activity (Mus musculus [15])	Activity (Mus musculus [16])	Activity (Mus musculus [17])	Activity (Mus musculus [18])	Activity (Mus musculus [19])	Activity (Mus musculus [20])	Activity (Mus musculus [23])	also measured
CC1CCCN(CCCCCOc2ccc(Cl)cc2)C1.O=C(O)C(=O)O (stereo not given)	inactive	Non-toxic	Active	133	Non-toxic	Non-toxic	inactive	Non-toxic	inactive	inactive	inactive	inactive	inactive	Non-toxic	Non-toxic	Toxic	–	inhibition (INH) (Cytochrome P450 3A4): Not Active; IC50 [2]: 89000 nM; Activity (Rattus norvegicus [4]): 25%; Drug metabolism (Liver microsome): metabolite_detected; EC50 (Histamine H3 receptor [8]): 72 nM; Activity (Mus musculus [11]): Toxic
Clc1cccc(OCCCCCCCN2CCCCC2)c1.O=C(O)C(=O)O	inactive	Non-toxic	inactive	333	–	Non-toxic	inactive	–	–	–	inactive	inactive	inactive	–	Non-toxic	Toxic	inactive	Activity (Mus musculus [21]): Non-toxic; Activity (Mus musculus [22]): inactive; Activity (Rattus norvegicus [24]): Active
Clc1ccc(OCCCCCN2CCCCCC2)cc1.O=C(O)C(=O)O	inactive	Non-toxic	Active	371	Non-toxic	Non-toxic	inactive	Non-toxic	inactive	inactive	inactive	inactive	inactive	Non-toxic	Non-toxic	Toxic	Active	Activity (Mus musculus [25]): Toxic
